According to PMC4879609 (Molecular microbiology, 2016):
Where “and” joins values, the source holds several entries; their conditions need not be identical. Equal entries are not always repeated. Where two headings read alike, the source gives them in different places.

Key:
[1] = target: T1, LdIMPDH (Leishmania donovani, UniProt P21620); experiment: Rate zonal centrifugation, quaternary structure of LdIMPDH; design: species or system L. donovani; settings: saturating nucleotide, glycerol gradient
[2] = target: T2, LmGMPR (Leishmania major, UniProt Q4QEB3); experiment: Rate zonal centrifugation, quaternary structure of LmGMPR; design: species or system L. major; settings: saturating (1.0 mM) nucleotide, 5–40% glycerol gradient
T2 sequence (Q4QEB3 1-492): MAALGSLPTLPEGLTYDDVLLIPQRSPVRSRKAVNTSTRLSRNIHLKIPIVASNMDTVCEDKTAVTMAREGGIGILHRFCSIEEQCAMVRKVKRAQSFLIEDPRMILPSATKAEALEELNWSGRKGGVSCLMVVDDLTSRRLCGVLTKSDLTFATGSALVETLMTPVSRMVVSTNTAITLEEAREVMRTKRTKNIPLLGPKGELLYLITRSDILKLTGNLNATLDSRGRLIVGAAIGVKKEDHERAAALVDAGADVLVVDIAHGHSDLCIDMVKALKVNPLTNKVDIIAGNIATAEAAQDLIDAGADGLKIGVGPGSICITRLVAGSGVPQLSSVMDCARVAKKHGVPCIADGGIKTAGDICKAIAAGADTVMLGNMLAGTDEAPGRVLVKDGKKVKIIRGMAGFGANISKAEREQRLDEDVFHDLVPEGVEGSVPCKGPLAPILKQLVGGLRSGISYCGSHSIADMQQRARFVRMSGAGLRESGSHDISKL
Summary of the method: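 Recombinant LmGMPR expressed in GMPR-deficient E. coli and purified by ammonium sulfate fractionation and Cibacron blue chromatography. Spun at 34,000 rpm for 16 h at 4 °C; 50 μg bovine hemoglobin as internal standard.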

[3] = target: T2, LmGMPR; experiment: Steady-state kinetic analysis of LmGMPR; type: biochemical, L. major; settings: for Increase in NADPH Km value: saturating concentrations of GMP
[4] = target: LdIMPDH CBS domain (His6-impdh112-223) (Leishmania donovani, UniProt P21620); experiment: Intrinsic fluorescence binding to LdIMPDH CBS domain; design: species or system L. donovani
[5] = target: LmGMPR CBS domain (His6-gmpr92-222) (Leishmania major, UniProt Q4QEB3); experiment: Intrinsic fluorescence binding to LmGMPR CBS domain; design: species or system L. major
[6] = target: T2, LmGMPR; experiment: Fluorescence titration of nucleotide binding to full length LmGMPR; design: species or system L. major
[7] = target: T1, LdIMPDH; experiment: biochemical; type: binding
[8] = target: T1, LdIMPDH; settings: read-out: inhibition constant (Ki); ref Dobie et al., 2007; cited from earlier work
[9] = system: Leishmania; experiment: Leishmania growth in media with defined purine source in presence of MPA; type: cell-based; settings: media supplemented with either guanine or xanthine (Fig. S2)
[10] = target: eukaryotic IMPDH enzymes, including human and Leishmania; settings: literature values; cited from earlier work
[11] = target: Leishmania major guanosine 5'-monophosphate reductase (Leishmania major); experiment: rate zonal centrifugation on a glycerol gradient
[12] = target: the molecule itself; experiment: rate zonal centrifugation on a glycerol gradient
[13] = target: the molecule itself; experiment: rate zonal centrifugation on a glycerol gradient; remark: listed apart in the source
[14] = read-out: Kd1, 26 μM LmGMPR, no NADPH, fluorescence at 335 nm
[15] = 20 μM LdIMPDH, single phase binding isotherm

Molecule: Nc1ncnc2c1ncn2[C@@H]1O[C@H](COP(=O)(O)O)[C@@H](O)[C@H]1O [AMP]
- Quaternary structure of LdIMPDH [1]: tetrameric structure

Molecule: Nc1ncnc2c1ncn2[C@@H]1O[C@H](COP(=O)(O)OP(=O)(O)OP(=O)(O)O)[C@@H](O)[C@H]1O [ATP]
- Quaternary structure of LmGMPR [2]: monomeric and dimeric forms
- Decrease in Vmax value ([3]; 1.0 mM ATP): ~ 4 fold
- Increase in GMP Ks (Km) value ([3]; 1.0 mM ATP): 10 fold and ~ 10 fold
- Increase in NADPH Km value [3]: ~ 2 fold
- Kd ([4]; intrinsic fluorescence changes): 148 ± 19 µM
- Quaternary structure of LdIMPDH [1]: tetrameric structure
- Binding saturation ([5]; up to 3.0 mM): saturation binding was not attained
- Kd [6, 14]: 87 ± 24 µM
- Kd [7, 15]: 130 ± 11 µM

Molecule: Nc1nc2c(ncn2[C@@H]2O[C@H](COP(=O)(O)O)[C@@H](O)[C@H]2O)c(=O)[nH]1 [GMP, guanosine 5′-monophosphate]
- Quaternary structure of LmGMPR [2]: stabilized the formation of the LmGMPR tetramer
- Ki [8]: ~200 µM
- Quaternary structure of LdIMPDH [1]: tetrameric structure
- Kd [5]: 333 ± 27 µM
- Kd [6]: 20 ± 2 µM
- Kd [7]: 66 ± 7 µM

Molecule: Nc1nc2c(ncn2[C@@H]2O[C@H](COP(=O)(O)OP(=O)(O)OP(=O)(O)O)[C@@H](O)[C@H]2O)c(=O)[nH]1 [GTP]
- Quaternary structure of LmGMPR [2]: stabilized the formation of the LmGMPR tetramer
- Decrease in GMP Ks value ([3]; 10 μM GTP): ~ 3 fold
- Increase in Vmax value ([3]; 10 μM GTP): ~ 8 fold
- Increase in NADPH Km value [3]: ~ 2 fold
- Utilization as substrate by LmGMPR ([3]; steady state kinetic analysis): not utilized as a substrate
- Kd ([5]; single phase binding isotherm, 35 μM His6-gmpr92-222): 188 ± 19 µM
- Kd [6, 14]: 16 ± 1 µM
- Kd [7, 15]: 67 ± 5 µM

Molecule: COc1c(C)c2c(c(O)c1C/C=C(\C)CCC(=O)O)C(=O)OC2 [MPA, mycophenolic acid]
- Ki [3]: ~20 µM
- Mode of inhibition of LmGMPR [3]: competitive inhibitor of NADPH
- Effect on parasite growth [9]: refractory to MPA
- Ki [10]: 0.004 to 0.02 µM

Molecule: [Mg+2] [Mg^2+]
- Effect on LmGMPR enzymatic activity ([3]; added to the reaction buffer): no significant affect on enzymatic activity

Molecule: NC(=O)C1=CN([C@@H]2O[C@H](COP(=O)(O)OP(=O)(O)OC[C@H]3O[C@@H](n4cnc5c(N)ncnc54)[C@H](O)[C@@H]3O)[C@@H](O)[C@H]2O)C=CC1 [NADH]
- Use as hydride donor for reductive deamination of GMP ([3]; NADH up to 5.0 mM): failed to induce the reductive deamination of GMP

Molecule: NC(=O)C1=CN([C@@H]2O[C@H](COP(=O)(O)OP(=O)(O)OC[C@H]3O[C@@H](n4cnc5c(N)ncnc54)[C@H](OP(=O)(O)O)[C@@H]3O)[C@@H](O)[C@H]2O)C=CC1 [NADPH]
- Kd ([6]; absence of GMP, shift of NADPH emission λmax, excitation 340 nm, equation 3): 27 ± 4 µM

Molecule: O=c1[nH]cnc2nc[nH]c12 [hypoxanthine]
- Binding to LdIMPDH CBS domain [4]: no saturable binding
- Binding to LdIMPDH ([7]; concentration of 2.0 mM): no significant binding

Molecule: Leishmania major guanosine 5'-monophosphate reductase (enzyme)
- stoichiometry N [11]: 2

B1: Leishmania donovani inosine 5'-monophosphate dehydrogenase (enzyme, UniProt P21620 1-514, looked up)
chain: MATNNANYRIKTIKDGCTAEELFRGDGLTYNDFIILPGFIDFGAADVNISGQFTKRIRLHIPIVSSPMDTITENEMAKTMALMGGVGVLHNNCTVERQVEMVKSVKAYRNGFISKPKSVPPNTPISNIIRIKEEKGISGILVTENGDPHGKLLGIVCTKDIDYVKNKDTPVSAVMTRREKMTVERAPIQLEEAMDVLNRSRYGYLPIVNENDEVVNLCSRRDAVRARDYPHSTLDKSGRLICAAATSTRPEDKRRVAALADVGVDVLVLDSSQGNTIYQIAFIKWVKSTYPHLEVVAGNVVTQDQAKNLIDAGADGIRIGMGSGSICITQEVLACGRPQGTAVYKVAQYCASRGVPCTADGGLRQVGDICKALAIGANCAMLGGMLSGTTETPGEYFFKGGVRLKVYRGMGSLEAMSQGKESGKRYLSENEAVQVAQGVSGNVVDKGSAAKLIAYVSKGLQQSAQDIGEISFDAIREKMYAGQVLFSRRSPTAQGEGGVHSLHSYEKKLFAAKM
- stoichiometry N [12]: 2
- stoichiometry N [13]: 4
